Laboratory results: ChEMBL document CHEMBL1135620, “Cyclosporins: structure-activity relationships for the inhibition of the human FPR1 formylpeptide receptor” (J Med Chem, 2002)

Target: T1, fMet-Leu-Phe receptor (Homo sapiens) (UniProt P21462)
T1 sequence (whole entry): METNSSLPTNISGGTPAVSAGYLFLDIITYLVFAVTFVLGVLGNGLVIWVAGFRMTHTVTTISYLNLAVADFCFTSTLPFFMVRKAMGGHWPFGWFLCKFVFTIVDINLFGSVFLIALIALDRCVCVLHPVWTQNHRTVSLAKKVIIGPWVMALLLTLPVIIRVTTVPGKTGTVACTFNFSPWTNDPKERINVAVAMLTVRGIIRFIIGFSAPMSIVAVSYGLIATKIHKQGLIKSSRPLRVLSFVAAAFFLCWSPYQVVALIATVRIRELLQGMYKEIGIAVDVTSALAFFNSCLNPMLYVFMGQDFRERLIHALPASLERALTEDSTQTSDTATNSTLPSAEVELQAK
Test: Inhibitory activity against Human formylpeptide receptor (FPR) of human leukemia HL-60 cells
Type: cell-based
Conditions: not given
Procedure, shortened: (§1)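 HL-60 cells differentiated 48 h with 0.2 mM dibutyryl cAMP, washed, then treated with 5 μM cytochalasin B (5–10 min, 37 °C). Stimulated 10 min with 30 nM f-MLF. N-acetyl-β-D-glucosaminidase release read at 410 nm on p-nitrophenyl substrate after spontaneous-release subtraction. Duplicate wells; IC20/IC50 as mean ± SD of independent experiments.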

Compound | IC20 [µM]
C/C=C/C[C@@H](C)[C@@H](O)[C@H]1C(=O)N[C@@H](CC)C(=O)N(C)CC(=O)N(C)[C@H](CC(C)C)C(=O)N[C@H](C(C)C)C(=O)N[C@@H](CC(C)C)C(=O)N[C@@H](C)C(=O)N[C@H](C)C(=O)N(C)[C@@H](CC(C)C)C(=O)N[C@@H](CC(C)C)C(=O)N(C)[C@@H](C(C)C)C(=O)N1C | 0.37
CC/C=C/C[C@@H](C)[C@@H](O)[C@H]1C(=O)N[C@@H](CC)C(=O)N(C)CC(=O)N(C)[C@H](CC(C)C)C(=O)N[C@H](C(C)C)C(=O)N(C)[C@H](CC(C)C)C(=O)N[C@@H](C)C(=O)N[C@H](CCCCN)C(=O)N(C)[C@@H](CC(C)C)C(=O)N(C)[C@@H](CC(C)C)C(=O)N(C)[C@@H](C(C)C)C(=O)N1C | 0.5
C/C=C/C[C@@H](C)[C@@H](O)[C@H]1C(=O)N[C@@H]([C@@H](C)O)C(=O)N(C)CC(=O)N(C)[C@H](CC(C)C)C(=O)N[C@@H](CC(C)C)C(=O)N(C)[C@H](CC(C)C)C(=O)N[C@@H](C)C(=O)N[C@H](C)C(=O)N(C)[C@@H](CC(C)C)C(=O)N[C@@H](C)C(=O)N(C)[C@@H](C(C)C)C(=O)N1C | 0.8

Target: T2, fMet-Leu-Phe receptor (Homo sapiens, UniProt P21462)
T2 sequence (P21462 whole entry): T1 sequence (whole entry)
Test: Inhibitory activity against human formylpeptide receptor (FPR) of human leukemia HL-60 cells
Type: cell-based
Conditions: not given
Procedure, shortened: as §1

Compound | IC50 [µM]
CC/C=C/C[C@@H](C)[C@@H](O)[C@H]1C(=O)N[C@@H](CC)C(=O)N(C)CC(=O)N(C)[C@@H](CC(C)(C)O)C(=O)N[C@@H](C(C)C)C(=O)N(C)[C@@H](CC(C)C)C(=O)N[C@@H](C)C(=O)N[C@H](C)C(=O)N(C)[C@@H](CC(C)C)C(=O)N(C)[C@@H](CC(C)C)C(=O)N(C)[C@@H](C(C)C)C(=O)N1C | > 10
CC/C=C/C[C@@H](C)[C@@H](O)[C@H]1C(=O)N[C@@H](CC)C(=O)N(C)CC(=O)N(C)[C@@H](CC(C)C)C(=O)N[C@@H](C(C)C)C(=O)N(C)[C@@H](CC(C)C)C(=O)N[C@@H](C)C(=O)N[C@H](CCCCN)C(=O)N(C)[C@@H](CC(C)C)C(=O)N(C)[C@@H](CC(C)C)C(=O)N(C)[C@@H](C(C)C)C(=O)N1C | 6.3
CC/C=C/C[C@@H](C)[C@@H](O)[C@H]1C(=O)N[C@@H](CC)C(=O)N(C)CC(=O)N(C)[C@@H]([C@@H](C)CC)C(=O)N[C@@H](C(C)C)C(=O)N(C)[C@@H](CC(C)C)C(=O)N[C@@H](C)C(=O)N[C@H](C)C(=O)N(C)[C@@H](CC(C)C)C(=O)N(C)[C@@H](CC(C)C)C(=O)N(C)[C@@H](C(C)C)C(=O)N1C | 7
C/C=C/C[C@@H](C)[C@@H](O)[C@H]1C(=O)N[C@@H](CC)C(=O)N(C)CC(=O)N(C)[C@@H](CC(C)C)C(=O)N[C@@H](C(C)C)C(=O)N(C)[C@@H](CC(C)C)C(=O)N[C@@H](C)C(=O)N[C@H](C)C(=O)N[C@@H](CC(C)C)C(=O)N(C)[C@@H](CC(C)C)C(=O)N(C)[C@@H](C(C)C)C(=O)N1C | 3
C/C=C/C[C@@H](C)[C@@H](O)[C@H]1C(=O)N[C@@H](CCC)C(=O)N(C)CC(=O)N(C)[C@@H](CC(C)C)C(=O)N[C@@H](C(C)C)C(=O)N[C@@H](CC(C)C)C(=O)N[C@@H](C)C(=O)N[C@H](C)C(=O)N(C)[C@@H](CC(C)C)C(=O)N(C)[C@@H](CC(C)C)C(=O)N(C)[C@@H](C(C)C)C(=O)N1C | > 10
C/C=C/C[C@@H](C)[C@@H](O)[C@H]1C(=O)N[C@@H](C(C)C)C(=O)N(C)CC(=O)N(C)[C@@H](CC(C)C)C(=O)N[C@@H](C(C)C)C(=O)N(C)[C@@H](CC(C)C)C(=O)N[C@@H](C)C(=O)N[C@H](C)C(=O)N(C)[C@@H](CC(C)C)C(=O)N[C@@H](CC(C)C)C(=O)N(C)[C@@H](C(C)C)C(=O)N1C | > 3
CC[C@@H]1NC(=O)[C@H](CC2CCCCC2)N(C)C(=O)[C@H](C(C)C)N(C)C(=O)[C@H](CC(C)C)N(C)C(=O)[C@H](CC(C)C)N(C)C(=O)[C@@H](C)NC(=O)[C@H](C)NC(=O)[C@H](CC(C)C)N(C)C(=O)[C@H](C(C)C)NC(=O)[C@H](CC(C)C)N(C)C(=O)CN(C)C1=O | 6.33
C/C=C/C[C@@H](C)[C@@H](O)[C@H]1C(=O)N[C@@H](CC)C(=O)N(C)CC(=O)N(C)[C@@H](CC(C)C)C(=O)N[C@@H](C(C)C)C(=O)N(C)[C@@H](CC(C)C)C(=O)N[C@@H](C)C(=O)N[C@H](C)C(=O)N(C)[C@@H](CC(C)C)C(=O)N(C)[C@@H](CC(C)C)C(=O)N[C@@H](C(C)C)C(=O)N1C | > 10
C/C=C/C[C@@H](C)[C@@H](O)[C@H]1C(=O)N[C@@H](CC)C(=O)N(C)CC(=O)N(C)[C@@H](CC(C)C)C(=O)N[C@@H](C(C)C)C(=O)N(C)[C@@H](CC(C)C)C(=O)N[C@@H](C)C(=O)N[C@H](C)C(=O)N(C)[C@@H](CC(C)C)C(=O)N(C)[C@@H](CC(C)C)C(=O)N(C)[C@@H](C)C(=O)N1C | 2.52
C/C=C/C[C@@H](C)[C@@H](O)[C@H]1C(=O)N[C@@H]([C@@H](C)O)C(=O)N(C)CC(=O)N(C)[C@@H](CC(C)C)C(=O)N[C@@H](C(C)C)C(=O)N(C)[C@@H](CC(C)C)C(=O)N[C@@H](C)C(=O)N[C@H](C)C(=O)N(C)[C@@H](CC(C)C)C(=O)N(C)[C@@H](CC(C)C)C(=O)N[C@@H](C(C)C)C(=O)N1C | > 10
C/C=C/C[C@@H](C)[C@@H](O)[C@H]1C(=O)N[C@@H](CC)C(=O)N(C)CC(=O)N(C)[C@@H](CC(C)C)C(=O)N[C@@H](C(C)C)C(=O)N[C@@H](CC(C)C)C(=O)N[C@@H](C)C(=O)N[C@H](C)C(=O)N(C)[C@@H](CC(C)C)C(=O)N[C@@H](CC(C)C)C(=O)N(C)[C@@H](C(C)C)C(=O)N1C | 1.8
C/C=C/C[C@@H](C)[C@@H](O)[C@H]1C(=O)N[C@@H]([C@@H](C)O)C(=O)N(C)CC(=O)N(C)[C@@H](CC(C)C)C(=O)N[C@@H](C(C)C)C(=O)N(C)[C@@H](CC(C)C)C(=O)N[C@@H](C)C(=O)N[C@](O)(C(C)C)C(=O)N(C)[C@@H](CC(C)C)C(=O)N[C@@H](CC(C)C)C(=O)N(C)[C@@H](C(C)C)C(=O)N1C | 2.5
C/C=C/C[C@@H](C)[C@@H](O)[C@H]1C(=O)N[C@@H]([C@@H](C)O)C(=O)N(C)CC(=O)N(C)[C@@H](CC(C)C)C(=O)N[C@@H]([C@@H](C)CC)C(=O)N(C)[C@@H](CC(C)C)C(=O)N[C@@H](C)C(=O)N[C@H](C)C(=O)N(C)[C@@H](CC(C)C)C(=O)N(C)[C@@H](CC(C)C)C(=O)N(C)[C@@H](C(C)C)C(=O)N1C | 2.3
C/C=C/C[C@@H](C)[C@@H](O)[C@H]1C(=O)N[C@@H](CCC)C(=O)N(C)CC(=O)N(C)[C@@H](CC(C)C)C(=O)N[C@@H](C(C)C)C(=O)N(C)[C@@H](CC(C)C)C(=O)N[C@@H](C)C(=O)N[C@H](C)C(=O)N[C@@H](CC(C)C)C(=O)N(C)[C@@H](CC(C)C)C(=O)N(C)[C@@H](C(C)C)C(=O)N1C | > 10
C/C=C/C[C@@H](C)[C@@H](O)[C@H]1C(=O)N[C@@H]([C@@H](C)O)C(=O)N(C)CC(=O)N(C)[C@@H](CC(C)C)C(=O)N[C@@H](CC(C)C)C(=O)N(C)[C@@H](CC(C)C)C(=O)N[C@@H](C)C(=O)N[C@](O)(C(C)C)C(=O)N(C)[C@@H](CC(C)C)C(=O)N[C@@H](CC(C)C)C(=O)N(C)[C@@H](C(C)C)C(=O)N1C | 0.57
C/C=C/C[C@@H](C)[C@@H](O)[C@H]1C(=O)N[C@@H](CC)C(=O)N(C)CC(=O)N(C)[C@@H](CC(C)C)C(=O)N[C@@H](C(C)C)C(=O)N(C)[C@@H](CC(C)C)C(=O)N[C@@H](C)C(=O)N[C@H](C)C(=O)N(C)[C@@H](CC(C)C)C(=O)N[C@@H](CC(C)C)C(=O)N(C)[C@@H](C(C)C)C(=O)N1C | 9.2
C/C=C/C[C@@H](C)[C@@H](O)[C@H]1C(=O)N[C@@H]([C@@H](C)O)C(=O)N(C)CC(=O)N(C)[C@@H](CC(C)C)C(=O)N[C@@H](CC(C)C)C(=O)N(C)[C@@H](CC(C)C)C(=O)N[C@@H](C)C(=O)N[C@H](C)C(=O)N(C)[C@@H](CC(C)C)C(=O)N[C@@H](C)C(=O)N(C)[C@@H](C(C)C)C(=O)N1C | 3.25
C/C=C/C[C@@H](C)[C@@H](O)[C@H]1C(=O)N[C@@H](CC)C(=O)NCC(=O)N(C)[C@@H](CC(C)C)C(=O)N[C@@H](C(C)C)C(=O)N(C)[C@@H](CC(C)C)C(=O)N[C@@H](C)C(=O)N[C@H](CO)C(=O)N(C)[C@@H](CC(C)C)C(=O)N(C)[C@@H](CC(C)C)C(=O)N(C)[C@@H](C(C)C)C(=O)N1C | > 5
CCCCCC[C@H]1C(=O)N[C@@H](CC)C(=O)N(C)CC(=O)N(C)[C@@H](CC(C)C)C(=O)N[C@@H](C(C)C)C(=O)N(C)[C@@H](CC(C)C)C(=O)N[C@@H](C)C(=O)N[C@H](C)C(=O)N(C)[C@@H](CC(C)C)C(=O)N(C)[C@@H](CC(C)C)C(=O)N(C)[C@@H](C(C)C)C(=O)N1C | > 10

Same assay, conditions: hl-60

Compound | IC50 [µM]
C/C=C/C[C@@H](C)[C@@H](O)[C@H]1C(=O)N[C@@H](CC)C(=O)N(C)CC(=O)N[C@@H]([C@@H](C)CC)C(=O)N[C@@H](C(C)C)C(=O)N(C)[C@@H](CC(C)C)C(=O)N[C@@H](C)C(=O)N[C@H](C)C(=O)N(C)[C@@H](CC(C)C)C(=O)N(C)[C@@H](CC(C)C)C(=O)N(C)[C@@H](C(C)C)C(=O)N1C | > 5
C/C=C/C[C@@H](C)[C@@H](O)[C@H]1C(=O)N[C@@H](CC)C(=O)N(C)CC(=O)N(C)[C@@H](CC(C)C)C(=O)N[C@@H](C(C)C)C(=O)N(C)[C@@H](CC(C)C)C(=O)N[C@@H](C)C(=O)N[C@H](C)C(=O)N(C)[C@@H](CC(C)C)C(=O)N(C)[C@@H](CC(C)C)C(=O)N(C)[C@@H]([C@@H](C)CC)C(=O)N1C | > 10
CC/C=C/C[C@@H](C)[C@@H](O)[C@H]1C(=O)N[C@@H](CC)C(=O)N(C)CC(=O)N(C)[C@@H](Cc2ccccc2)C(=O)N[C@@H](C(C)C)C(=O)N(C)[C@@H](CC(C)C)C(=O)N[C@@H](C)C(=O)N[C@H](C)C(=O)N(C)[C@@H](CC(C)C)C(=O)N(C)[C@@H](CC(C)C)C(=O)N(C)[C@@H](C(C)C)C(=O)N1C | > 10
